Results reported in ChEMBL document CHEMBL4680357, “The Basicity Makes the Difference: Improved Canavanine-Derived Inhibitors of the Proprotein Convertase Furin” (ACS Med Chem Lett, 2021).
The source made the active and inactive calls. The rule behind the calls is not given here.

How the values were obtained:
Human orthopneumovirus = assay: Antiviral activity against RSV A2 infected in A549 cells assessed as reduction in plaque formation incubated for 72 hrs upto 10 uM followed by viral infection at MOI of 1 for 1 hr by multicycle replication assay; type: functional, organism-based; settings: human respiratory syncytial virus, dose microM <=10, time 72.0 hrs
How it was run: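 A549 human lung cells were inoculated with RSV A2 at MOI 1 for 1 h, washed, then kept with inhibitor at 0.5–10 μM (0.1–2.5 μM for one compound) or without inhibitor. Supernatants were collected at 16, 24, 48 and 72 h post infection. Titres (PFU/mL) were read by plaque assay, mean ± standard deviation, n = 3.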

dengue virus type 2 = assay: Antiviral activity against DENV-2 infected in african green monkey Vero 76 cells assessed as virus titer reduction incubated for 48 hrs by plaque assay; type: functional, organism-based
West Nile virus = assay: Antiviral activity against West Nile virus infected in […] cells assessed as virus titer reduction incubated for 48 hrs by plaque assay; type: functional, organism-based; settings: Vero 76, 48 h
How it was run: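 Huh-7 cells infected with dengue virus type 2 (strain 16681) or West Nile virus, then cultured with inhibitor. Supernatants were collected 48 h post-infection and titrated by plaque assay on VeroE6 cells (n = 2, mean ± standard deviation). EC50 was calculated from the titer data.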

[1] = Cytotoxicity against african green monkey Vero 76 cells by Cell Titer Glo assay; type: cell-based; settings: chlorocebus sabaeus
[2] = Half life in Sprague-Dawley rat at 1 mg/kg, iv; type: ADME, organism-based; settings: in vivo
How it was run: (§1)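 Rat pharmacokinetics: single intravenous dose of 1 mg/kg or intraperitoneal dose of 2.5 mg/kg. Plasma inhibitor levels were followed over time, and half-life and total body clearance were derived for each route. Cmax and time to Cmax were also derived after intraperitoneal dosing.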

[3] = Total body clearance in Sprague-Dawley rat at 1 mg/kg, iv; type: ADME, organism-based; settings: in vivo; how it was run: as §1
[4] = Half life in Sprague-Dawley rat at 2.5 mg/kg, ip; type: ADME, organism-based; settings: in vivo; how it was run: as §1
[5] = Total body clearance in Sprague-Dawley rat at 2.5 mg/kg, ip; type: ADME, organism-based; settings: in vivo; how it was run: as §1
[6] = Cmax in Sprague-Dawley rat at 2.5 mg/kg, ip; type: ADME, organism-based; set-up: route intraperitoneal, dose 2.5 mg/kg; settings: in vivo
How it was run: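 Rats received a single intraperitoneal dose of 2.5 mg/kg. Plasma drug levels were followed over time, and half-life, total body clearance, and peak plasma concentration with its time were derived from the concentration–time profile.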

[7] = Toxicity in rat assessed as mortality at 1 mg/kg, iv; type: organism-based; settings: in vivo
[8] = Plasma concentration in Sprague-Dawley rat at 2.5 mg/kg, ip measured after 3 hrs; type: ADME, organism-based
Furin = Furin (Homo sapiens, UniProt P09958); assay: Inhibition of recombinant soluble human furin using Phac-Arg-Val-Arg-Arg-AMC fluorogenic substrate
Furin, sequence (P09958 whole entry): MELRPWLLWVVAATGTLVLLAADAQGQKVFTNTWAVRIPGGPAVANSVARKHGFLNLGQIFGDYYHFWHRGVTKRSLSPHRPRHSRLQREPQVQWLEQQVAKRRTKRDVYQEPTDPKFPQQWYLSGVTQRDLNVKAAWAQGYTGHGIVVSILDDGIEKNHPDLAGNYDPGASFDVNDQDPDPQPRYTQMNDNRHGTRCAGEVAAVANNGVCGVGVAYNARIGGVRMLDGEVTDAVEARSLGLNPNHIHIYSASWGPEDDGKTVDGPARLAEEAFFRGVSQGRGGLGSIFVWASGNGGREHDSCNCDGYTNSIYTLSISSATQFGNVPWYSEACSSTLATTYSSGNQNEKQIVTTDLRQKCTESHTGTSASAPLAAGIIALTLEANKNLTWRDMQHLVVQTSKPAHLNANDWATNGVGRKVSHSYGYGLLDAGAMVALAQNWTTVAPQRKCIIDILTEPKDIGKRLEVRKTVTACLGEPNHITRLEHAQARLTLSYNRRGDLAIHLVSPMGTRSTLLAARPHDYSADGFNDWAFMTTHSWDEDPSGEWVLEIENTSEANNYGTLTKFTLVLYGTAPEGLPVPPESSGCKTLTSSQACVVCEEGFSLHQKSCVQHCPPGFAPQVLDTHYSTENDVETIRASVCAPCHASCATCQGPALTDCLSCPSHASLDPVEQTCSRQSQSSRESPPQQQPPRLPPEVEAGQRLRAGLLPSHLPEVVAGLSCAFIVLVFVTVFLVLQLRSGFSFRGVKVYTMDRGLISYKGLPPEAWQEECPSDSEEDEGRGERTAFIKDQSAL
How it was run: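 Enzyme kinetic assay under standard conditions at pH 7.0, using recombinant soluble human furin and the fluorogenic AMC substrate. Inhibition constants were determined from the kinetics.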

Prothrombin = Prothrombin (Bos taurus, UniProt P00735); assay: Inhibition of bovine thrombin using Tos-Gly-Pro-Arg-AMC as substrate by fluorescence assay
Coagulation factor X = Coagulation factor X (Homo sapiens, UniProt P00742); assay: Inhibition of human factor Xa using Mes-Darg-Pro-Arg-AMC as flurogenic substrate by fluorescence assay
Coagulation factor X, sequence (P00742 41-179 limits assumed): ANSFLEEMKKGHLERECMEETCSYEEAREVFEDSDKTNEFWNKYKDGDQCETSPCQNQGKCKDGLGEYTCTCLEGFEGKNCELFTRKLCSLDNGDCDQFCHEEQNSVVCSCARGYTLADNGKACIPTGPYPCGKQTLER
Coagulation factor X, sequence (P00742 235-488 limits assumed): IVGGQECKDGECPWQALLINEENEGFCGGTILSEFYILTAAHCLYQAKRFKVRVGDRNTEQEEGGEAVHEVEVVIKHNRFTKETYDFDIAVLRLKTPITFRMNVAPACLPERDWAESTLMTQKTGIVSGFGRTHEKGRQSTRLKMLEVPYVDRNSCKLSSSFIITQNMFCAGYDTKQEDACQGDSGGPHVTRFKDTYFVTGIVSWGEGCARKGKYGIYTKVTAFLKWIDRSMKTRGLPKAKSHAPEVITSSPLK

Plasminogen = Plasminogen (Homo sapiens, UniProt P00747); assay: Inhibition pf human plasmin using Mes-Darg-Phe-Arg-AMC as substrate by fluorescence assay
Plasminogen, sequence (P00747 97-580 limits assumed): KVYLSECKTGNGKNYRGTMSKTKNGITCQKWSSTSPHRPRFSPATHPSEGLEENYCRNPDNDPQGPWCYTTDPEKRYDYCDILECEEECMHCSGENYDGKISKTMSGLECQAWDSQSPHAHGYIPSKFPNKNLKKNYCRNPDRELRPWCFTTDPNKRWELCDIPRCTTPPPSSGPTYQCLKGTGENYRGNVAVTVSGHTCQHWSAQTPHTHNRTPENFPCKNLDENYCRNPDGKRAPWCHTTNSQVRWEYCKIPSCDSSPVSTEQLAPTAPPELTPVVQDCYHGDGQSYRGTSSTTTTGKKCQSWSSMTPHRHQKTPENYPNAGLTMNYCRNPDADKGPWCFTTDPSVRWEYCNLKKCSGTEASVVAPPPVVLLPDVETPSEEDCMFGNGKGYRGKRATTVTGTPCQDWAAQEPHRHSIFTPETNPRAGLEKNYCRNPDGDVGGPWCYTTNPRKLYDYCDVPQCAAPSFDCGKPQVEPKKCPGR
Plasminogen, sequence (P00747 581-810 limits assumed): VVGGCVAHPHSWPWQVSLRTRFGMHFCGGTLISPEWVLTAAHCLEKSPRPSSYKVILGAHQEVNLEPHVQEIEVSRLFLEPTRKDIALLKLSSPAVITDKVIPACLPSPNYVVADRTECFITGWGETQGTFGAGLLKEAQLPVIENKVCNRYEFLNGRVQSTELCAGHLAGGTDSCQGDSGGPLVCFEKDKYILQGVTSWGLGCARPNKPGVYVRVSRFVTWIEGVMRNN

In the case of `CC(C)(C)[C@H](NC(=O)[C@H](CCONC(=N)N)NC(=O)Cc1ccc(CNC(=N)N)cc1)C(=O)N[C@@H](CCONC(=N)N)C(=O)NCc1ccc(C(=N)N)cc1`, the Activity (Human orthopneumovirus) is reported as “Active”, the EC50 (dengue virus type 2) is reported as 1500 nM and the EC50 (West Nile virus) is reported as 1460 nM. It also gave a CC50 [1] of over 50000 nM, a half-life [2] of 0.9 h and a clearance [3] of 7.37 mL/min/kg. It also gave a half-life [4] of 1.6 h, a CL/F [5] of 4.55 mL/min/kg and a Cmax [6] of 3160 ng/mL. For the same molecule, the Activity [7] was “Non-Toxic” and the concentration at 3 h [8] was over 1000 ng/mL.

For `CC(C)(C)[C@H](NC(=O)[C@H](CCONC(=N)N)NC(=O)Cc1ccc(CNC(=N)N)cc1)C(=O)N[C@@H](CCCCN)C(=O)NCc1ccc(C(=N)N)cc1`, the Ki (Furin) was 0.0363 nM and the Activity (Human orthopneumovirus) was “Active”.

In the case of `CC(C)(C)[C@H](NC(=O)[C@H](CCCNC(=N)N)NC(=O)Cc1ccc(CN)cc1)C(=O)N[C@@H](CCONC(=N)N)C(=O)NCc1ccc(C(=N)N)cc1`, the Ki (Furin) is reported as 0.0768 nM.

In the case of `CC(C)(C)[C@H](NC(=O)[C@H](CCONC(=N)N)NC(=O)Cc1ccc(CN)cc1)C(=O)N[C@@H](CCCCN)C(=O)NCc1ccc(C(=N)N)cc1`, the Activity (Human orthopneumovirus) is reported as “inactive”.

In the case of `CC(C)(C)[C@H](NC(=O)[C@H](CCONC(=N)N)NC(=O)Cc1ccc(CN)cc1)C(=O)N[C@@H](CCONC(=N)N)C(=O)NCc1ccc(C(=N)N)cc1`, the Ki (Furin) is reported as 0.0342 nM.

In the case of `CC(C)(C)[C@H](NC(=O)[C@H](CCCNC(=N)N)NC(=O)Cc1ccc(CNC(=N)N)cc1)C(=O)N[C@@H](CCCNC(=N)N)C(=O)NCc1ccc(C(=N)N)cc1`, the Activity (Human orthopneumovirus) is reported as “Active”, the EC50 (dengue virus type 2) is reported as 760 nM and the EC50 (West Nile virus) is reported as 910 nM. For the same molecule, the CC50 [1] was over 50000 nM, the Ki (Prothrombin) was over 3000 nM and the Ki (Coagulation factor X) was over 3000 nM. For the same molecule, the Ki (Plasminogen) was over 3000 nM.

`CC(C)(C)[C@H](NC(=O)[C@H](CCCNC(=N)N)NC(=O)Cc1ccc(CNC(=N)N)cc1)C(=O)N[C@@H](CCONC(=N)N)C(=O)NCc1ccc(C(=N)N)cc1` showed a Ki (Furin) of 0.0131 nM.
